# Screens: PubChem, several laboratories
# Sampled rows, rich in hits. Any-hit rate of the full collection: about 1.8%.
# C8 TRAIL sens: viability loss with TRAIL in NB7+C8 cells, primary screen, TRAIL sensitizer project, cell-based, ATPlite luminescence; inhibition (viability loss, TRAIL sensitization), % at 10 µM; hit rate 1% among 360,000;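 active = compounds causing at least 50% loss of cell viability in the single-dose screen, relative to plate controls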
# PPC-1+TRAIL kill: compounds killing PPC-1 cancer cells with TRAIL present, primary screen, TRAIL potentiator project, ATPLite luminescence, uHTS | PPC-1 cells + TRAIL, ATPLite viability luminescence | cell killing (% activity), % at 4 µM or 5 µM | hit rate 0.41% among 220,000;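 active = cell killing above 50% in the first pass at 4 µM, then a duplicate retest at 5 µM averaging 50% or more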;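 also: plate controls were cells with TRAIL plus DMSO for no effect and medium-only wells lacking cells for full effect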
# STAT3 act: IL-6 driven STAT3 reporter potentiators, primary screen, U3A cells, luciferase, luminescence, MLSCN library; hit rate 0.91% among 190,000; activation (% of control), % at 5.6 µM; IL-6 STAT3-luciferase reporter; 100% = signal with IL-6 EC80 alone;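 active = activation above the screen-wide mean of compound activation plus 3 SD, cut at about 130% in these data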;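 also: 0% = background luminescence of wells with medium and substrate only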
#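 Material: human U3A cells carrying STAT3-luciferase construct. Measured by: reporter luminescence signal. Timing: compound 1 h, then IL-6 6 h at 37 °C.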
# STAT1 inh: STAT1 signaling inhibitors, primary screen, cell-based, HTS, luciferase reporter; hit rate 0.35% among 200,000; inhibition, % at 5.5 µM; NIH 3T3 STAT1-luciferase reporter, IFN-gamma, luminescence;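 active = inhibition above a set limit, the mean inhibition across all tested compounds plus 3 SD, cut at about 34% in these data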;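 also: 0% = IFN-gamma with DMSO and 100% = IFN-gamma with 300 µM nifuroxazide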
# STAT3 blocker: IL-6 driven STAT3 reporter inhibitors, primary screen, U3A cells, luciferase, luminescence, MLSCN library; IL-6 STAT3-luciferase reporter; host cell line lacks STAT1; inhibition, % at 5.5 µM; hit rate 0.89% among 190,000; AID 862, 2007;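 active = inhibition above the mean inhibition across all screened compounds plus 3 SD, cut at about 44% in these data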;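 also: 0% = DMSO only wells and 100% = 100 µM nifuroxazide control wells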
# * = called active by the depositor; · = not tested or not shown.
SMILES,C8 TRAIL sens,PPC-1+TRAIL kill,STAT3 act,STAT1 inh,STAT3 blocker
Clc1ccc(-c2cn3cc(Cl)ccc3n2)cc1,41,·,·,·,·
Cc1ccc2c(c1C)-c1c(ccc(C)c1C)C(=O)C2=O,58*,·,·,·,·
Nc1nc(-c2ccccc2)nc(-c2ccccc2O)n1,9,·,139*,3,-42
CCC1CCCCN1c1ccc([N+](=O)[O-])cc1/C=N/NC(=O)Cn1c2ccccc2c(=O)c2ccccc21 (stereo not given),74*,22,109,-7,-10
CC1(NC(=O)CC(c2ccccc2)(c2ccccc2)c2ccccc2)CCN(CCCc2ccccc2)C1=O (stereo not given),21,·,·,·,·
Cc1cc(NC(=O)c2ccc3c(c2)OCO3)no1,51*,19,88,-19,18
Cc1ccc(S(=O)(=O)CC(CN2CCCCC2)N2CCCCC2)cc1 (stereo not given),5,21,112,33,-7
CCOc1ccc(CCNC(=O)Cc2ccc(NC(=O)C3=C(C)OCCS3)cc2)cc1,17,·,·,·,·
CCn1nccc1NC(=O)c1ccc2sc([C@@H]3O[C@H](CO)[C@H](O)[C@H](O)[C@H]3O)nc2c1,11,·,·,·,·
O=C(CSc1nc2ccccc2o1)Nc1nc2ccc(Br)cc2s1,1,22,93,-4,14
Cc1ccc(NC(=O)Cn2ncc(Cl)c(Cl)c2=O)cc1S(=O)(=O)N1CCCCC1,79*,·,·,·,·
C=CCn1c(CSc2ccc(C)cc2)n[nH]c1=S,4,·,·,·,·
CC(OC(=O)c1snc(C(=O)NC2CCCCC2)c1N)C(=O)NC(C)(C)C (stereo not given),22,30,74,7,34
O=C(Nc1ccc(OCC(=O)N2CCOCC2)cc1)c1ccccc1F,61*,·,·,·,·
Cc1cccc(NC(=O)CNC(=O)Cn2ncc(Cl)c(Cl)c2=O)c1C,74*,·,·,·,·
Cc1ccc2nc(-c3ccc(O)cc3)oc2c1,79*,·,·,·,·
CN(C)c1ccc(N=Nc2ccccc2C(=O)OCC(=O)N2CCCCCC2)cc1,55*,42,106,7,-3
CCOc1ccc2nc(NC(=O)c3ccc(C)o3)sc2c1,58*,·,·,·,·
CN(C)c1ccc(C(=O)c2ccc(N(C)C)c3ccccc23)cc1,-15,19,146*,-32,-52
COc1ccc(C[C@H](N)C(=O)N[C@H]2[C@@H](O)[C@H](n3cnc4c(N(C)C)ncnc43)O[C@@H]2CO)cc1,92*,·,·,·,·
O=C(NCCOc1ccc(F)cc1)C1CCC(=O)N(Cc2ccc(Cl)cc2)C1 (stereo not given),0,·,·,·,·
O=C(NN=C1CCCCCCC1)c1ccccn1,-1,12,108,-21,-6
CCc1ccc(S(=O)(=O)/N=C2/C=C(Sc3ncn[nH]3)C(=O)c3ccccc32)cc1,25,36,139*,5,-50
COc1ccc(-c2ccc(NC(=O)c3ccco3)cc2)nn1,83*,·,·,·,·
COCCNC(=O)C1C(=O)Nc2ccccc2C(=O)N1Cc1ccccc1 (stereo not given),-13,·,·,·,·
SMILES,C8 TRAIL sens,PPC-1+TRAIL kill,STAT3 act,STAT1 inh,STAT3 blocker
COc1ccc2[nH]cc(C(=O)CN3CC(C)CC(C)C3)c2c1 (stereo not given),-15,·,·,·,·
Cc1cccc(CSc2ncccc2C(=O)O)c1,3,54*,105,6,3
COc1cccc(N2CCN(c3ccc4nnc(CCC(=O)Nc5ccccn5)n4n3)CC2)c1,8,·,·,·,·
CC(=O)Oc1ccc(/C=C/c2nc3ccccc3c(=O)o2)cc1,76*,·,·,·,·
CCCCN(CC)S(=O)(=O)c1ccc(C(=O)N=c2sc3cc(NC(C)=O)ccc3n2C)cc1,61*,9,104,-6,2
Nc1nc(N)c2cc(Sc3cccc(C(F)(F)F)c3)ccc2n1,73*,·,·,·,·
Oc1ccc(C=NNC(=S)Nc2ccccc2)nc1,17,·,·,·,·
COC(=O)[C@@]12C[C@@H](CC(=O)N3CCOCC3)C(=O)N(Cc3ccco3)C1=CCC(C)(C)C2,4,·,·,·,·
COC(=O)c1sccc1NC(=O)c1csc(C)c1,-4,-13,136*,-1,-38
CN(C)CCCNC(=O)C[C@H]1C[C@H](C(=O)N2CCCCC2)[C@@]2(CCc3ccccc3)c3[nH]c4ccc(Cl)cc4c3CCN2C1=O,66*,·,·,·,·
CCCS(=O)(=O)Nc1ccc(N2CCCCC2)c(S(=O)(=O)Nc2ccccc2OC)c1,5,·,·,·,·
CCc1c(C)nc(Nc2nc(C)c3ccc(OC)cc3n2)[nH]c1=O,4,-7,91,-20,16
Cc1cccc2cc(C#N)c(NCCNC(=O)c3ccccc3)nc12,-5,·,·,·,·
COc1ccc(C(=O)c2c(C(F)(F)F)oc3c2C(=O)c2ccccc2C3=O)cc1OC,95*,40,90,-5,18
CCc1nc2c(OCc3cc(Cl)cc(Cl)c3)cccn2c1N(C=O)Cc1ccc(OC)cc1,4,·,·,·,·
Cc1ccc(S/C=C\C(=O)c2ccccc2)cc1,55*,2,111,5,-7
CC(C)N1CC(C(=O)Nc2ccc(Cl)cc2Cl)CC1=O (stereo not given),-1,·,·,·,·
COc1cccc(-c2nc3ccc(C(=O)NC(C)Cc4cccnc4)cc3o2)c1 (stereo not given),27,·,·,·,·
COc1ccccc1NC(CC(=O)c1ccccc1)C(=O)OCC(=O)c1ccc(C)cc1 (stereo not given),65*,0,66,-28,38
C(=N\Nc1nc2ccccc2[nH]1)/c1cccc2nccnc12,26,45,·,·,·
CCOCCCNC(=O)c1cc2c(-c3ccc(Cl)cc3)nn(C)c2s1,10,-11,136*,1,-32
CCN1CCN(Cc2ccc(NC(=O)c3ccc(C)c(NC(=O)c4nccn4C)c3)cc2C(F)(F)F)CC1,8,19,·,·,·
O=C(Cn1sc2ccccc2c1=O)N1CCN(C(=O)c2ccco2)CC1,18,·,·,·,·
